In ChEMBL document CHEMBL4270482, “Cytotoxic Fusicoccane-Type Diterpenoids from Streptomyces violascens Isolated from Ailuropoda melanoleuca Feces” (J Nat Prod, 2017):
Counter-ions that a name gives are not always drawn. Activity calls are given as the source filed them. No cut-off for these calls is given here.

Tests used:
SMMC-7721 [1] = test: Cytotoxicity against human SMMC7721 cells assessed as inhibition of growth at 200 uM incubated for 72 hrs by MTT assay; format: functional; conditions: for inhibition at 200 µM: SMMC-7721, 72 h
NCI-H460 [2] = test: Cytotoxicity against human NCI-H460 cells assessed as inhibition of growth at 200 uM incubated for 72 hrs by MTT assay; format: functional; conditions: for inhibition at 200 µM: NCI-H460, 72 h
NCI-H460 [3] = test: Cytotoxicity against human NCI-H460 cells assessed as inhibition of growth incubated for 72 hrs by MTT assay; format: functional, cell-based; conditions: NCI-H460, 72 h
Outline: (§1)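 Cells grown in RPMI-1640 or DMEM with 10% heat-inactivated FBS. Exposed to six concentrations (100, 33, 10, 3.3, 1.0, 0.33 μM) for 72 h at 37 °C. MTT (5 mg/mL, 10 μL) added for 4 h, then medium removed and DMSO added, absorbance read at 570 nm. IC50 is the concentration giving 50% lower absorbance than control. Mean ± SD of three independent experiments; adriamycin positive control.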

HCT-116 [4] = test: Cytotoxicity against human HCT116 cells assessed as inhibition of growth at 200 uM incubated for 72 hrs by MTT assay; format: functional; conditions: for inhibition at 200 µM: HCT-116, 72 h
HeLa [5] = test: Cytotoxicity against human HeLa cells assessed as inhibition of growth incubated for 72 hrs by MTT assay; format: functional, cell-based; outline: as §1
BGC-823 [6] = test: Cytotoxicity against human BGC823 cells assessed as inhibition of growth incubated for 72 hrs by MTT assay; format: functional, cell-based; conditions: BGC-823, 72 h; outline: as §1
SMMC-7721 [7] = test: Cytotoxicity against human SMMC7721 cells assessed as inhibition of growth incubated for 72 hrs by MTT assay; format: functional, cell-based; conditions: SMMC-7721, 72 h; outline: as §1
HCT-116 [8] = test: Cytotoxicity against human HCT116 cells assessed as inhibition of growth incubated for 72 hrs by MTT assay; format: functional, cell-based; conditions: HCT-116, 72 h; outline: as §1
BGC-823 [9] = test: Cytotoxicity against human BGC823 cells assessed as inhibition of growth at 200 uM incubated for 72 hrs by MTT assay; format: functional; conditions: for inhibition at 200 µM: BGC-823, 72 h
HeLa [10] = test: Cytotoxicity against human HeLa cells assessed as inhibition of growth at 200 uM incubated for 72 hrs by MTT assay; format: functional
SMMC-7721 [11] = test: Inhibition of MMP9 gene expression in human SMMC7721 cells at […] to 5.49 uM incubated for 24 hrs by real-time PCR analysis; format: functional, cell-based
Outline: (§2)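 SMMC7721 cells (5 × 10^5/well) treated with 0.61, 1.83 or 5.49 μM for 24 h. Total RNA analysed by SYBR Green qPCR using MMP-2 and MMP-9 specific primers. Cycling: 95 °C for 10 min, then 44 cycles of 95 °C 10 s, 60 °C 20 s, 72 °C 20 s. GAPDH internal control.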

SMMC-7721 [12] = test: Inhibition of MMP9 protein expression in human SMMC7721 cells at […] to 5.49 uM incubated for 24 hrs by Western blot analysis; format: functional, cell-based
Outline: (§3)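 SMMC7721 cells (5 × 10^5/well) treated with 0.61, 1.83 or 5.49 μM for 24 h, then lysed in RIPA buffer with protease inhibitors for 40 min on ice. Protein (60 μg) resolved on 10% SDS-PAGE and transferred to PVDF. Probed with MMP-2 or MMP-9 primary antibody and peroxidase-conjugated secondary, detected by chemiluminescence, normalized to GAPDH.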

[13] = target: 72 kDa type IV collagenase (Homo sapiens) (UniProt P08253); test: Inhibition of MMP2 activity in human SMMC7721 cells incubated for 24 hrs by gelatin zymography; format: cell-based
Outline: (§4)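 SMMC7721 cells (2 × 10^5/well) treated with 0.61, 1.83 or 5.49 μM for 24 h. Culture supernatants run on 10% SDS-PAGE containing 0.1% gelatin. Gels washed in 2.5% Triton X-100 (three 1-h washes), then incubated 36 h at 37 °C in 50 mM Tris-HCl, 10 mM CaCl2, 1 μM ZnCl2, 0.2 M NaCl, pH 7.6. Coomassie R250 stain; bands at 72 kDa (MMP-2) and 92 kDa (MMP-9) quantified by densitometry. Mean ± SD, n = 3.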

SMMC-7721 [14] = test: Cytotoxicity against human SMMC7721 cells assessed as inhibition of growth at 0.6 to 5.5 uM incubated for 24 hrs by MTT assay; format: functional, cell-based
Outline: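 SMMC7721 viability measured by MTT after exposure to 0, 0.61, 1.83, 5.49 or 16.5 μM for 0, 24, 48 and 72 h. Vehicle-treated cells served as control. Mean ± SD, n = 3.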

SMMC-7721 [15] = test: Inhibition of cell adhesion of human SMMC7721 cells at 0.61 to 5.49 uM incubated for 1 hr by matrigel based assay; format: functional
Outline: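 Wells coated overnight with Matrigel in 0.5% serum-free RPMI-1640, blocked with 2% BSA for 30 min and washed with PBS. SMMC7721 cells (2 × 10^4/well) added with 0.61, 1.83 or 5.49 μM and left to adhere for 1 h. Medium removed, 0.2% crystal violet applied for 10 min, dye dissolved in DMSO, OD read at 540 nm. Mean ± SD, n = 3.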

SMMC-7721 [16] = test: Inhibition of cell migration of human SMMC7721 cells incubated for 24 hrs by H and E staining based transwell chamber assay; format: functional
Outline: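 Transwell migration: 4 × 10^5 SMMC7721 cells in RPMI-1640 with 0.1% FBS plus 0.61, 1.83 or 5.49 μM placed in upper chamber; lower chamber held RPMI-1640 with 10% FBS. Cells on the lower membrane surface fixed in paraformaldehyde for 30 min and stained with H&E for 5 min. Methods give 6 h, legend gives 24 h. Vehicle control; mean ± SD, n = 3.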

SMMC-7721 [17] = test: Inhibition of MMP2 protein expression in human SMMC7721 cells at […] to 5.49 uM incubated for 24 hrs by Western blot analysis; format: functional, cell-based; outline: as §3
SMMC-7721 [18] = test: Inhibition of MMP2 gene expression in human SMMC7721 cells at […] to 5.49 uM incubated for 24 hrs by real-time PCR analysis; format: functional, cell-based; outline: as §2
[19] = target: Matrix metalloproteinase-9 (Homo sapiens) (UniProt P14780); test: Inhibition of MMP9 activity in human SMMC7721 cells incubated for 24 hrs by gelatin zymography; format: cell-based; outline: as §4
Matrix metalloproteinase-9 (Homo sapiens), sequence (P14780 whole entry): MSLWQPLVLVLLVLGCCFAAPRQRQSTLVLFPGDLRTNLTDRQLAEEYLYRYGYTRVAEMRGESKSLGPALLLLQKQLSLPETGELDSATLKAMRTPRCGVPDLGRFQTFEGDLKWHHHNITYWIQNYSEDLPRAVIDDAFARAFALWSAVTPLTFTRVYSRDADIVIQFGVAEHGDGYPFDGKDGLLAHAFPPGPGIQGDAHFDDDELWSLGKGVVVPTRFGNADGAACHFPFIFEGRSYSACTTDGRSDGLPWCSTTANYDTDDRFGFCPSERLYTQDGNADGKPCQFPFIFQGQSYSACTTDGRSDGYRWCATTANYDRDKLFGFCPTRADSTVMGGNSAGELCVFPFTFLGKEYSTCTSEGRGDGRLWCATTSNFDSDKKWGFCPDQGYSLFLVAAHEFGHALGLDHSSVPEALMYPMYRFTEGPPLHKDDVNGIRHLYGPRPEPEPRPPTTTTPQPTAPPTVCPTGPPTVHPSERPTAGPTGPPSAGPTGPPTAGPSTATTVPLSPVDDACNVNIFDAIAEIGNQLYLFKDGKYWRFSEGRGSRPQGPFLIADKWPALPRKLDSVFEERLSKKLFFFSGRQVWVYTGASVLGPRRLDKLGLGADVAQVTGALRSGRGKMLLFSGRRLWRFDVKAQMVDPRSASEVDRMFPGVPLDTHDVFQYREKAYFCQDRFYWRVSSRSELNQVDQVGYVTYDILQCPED

72 kDa type IV collagenase (Homo sapiens), sequence (P08253 110-660 limits assumed): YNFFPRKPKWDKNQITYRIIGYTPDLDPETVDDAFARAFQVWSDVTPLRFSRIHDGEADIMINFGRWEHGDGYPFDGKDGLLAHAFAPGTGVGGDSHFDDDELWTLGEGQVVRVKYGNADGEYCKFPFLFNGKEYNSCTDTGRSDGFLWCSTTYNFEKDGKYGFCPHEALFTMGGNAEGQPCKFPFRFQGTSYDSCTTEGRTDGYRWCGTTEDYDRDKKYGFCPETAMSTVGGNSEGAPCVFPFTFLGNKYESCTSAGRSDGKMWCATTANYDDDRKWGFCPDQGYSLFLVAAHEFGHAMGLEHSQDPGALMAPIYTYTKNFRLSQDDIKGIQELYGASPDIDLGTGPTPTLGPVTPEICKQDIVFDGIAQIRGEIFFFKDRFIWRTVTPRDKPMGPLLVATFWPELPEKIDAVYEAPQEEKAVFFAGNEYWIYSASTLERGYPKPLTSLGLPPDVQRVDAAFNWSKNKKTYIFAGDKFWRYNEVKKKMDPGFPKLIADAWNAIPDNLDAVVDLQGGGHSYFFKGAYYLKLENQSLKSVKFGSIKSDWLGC

| Compound | inhibition at 200 µM (SMMC-7721 [1]) [%] | inhibition at 200 µM (NCI-H460 [2]) [%] | IC50 (NCI-H460 [3]) [µM] | inhibition at 200 µM (HCT-116 [4]) [%] | IC50 (HeLa [5]) [µM] | IC50 (BGC-823 [6]) [µM] | IC50 (SMMC-7721 [7]) [µM] | IC50 (HCT-116 [8]) [µM] | inhibition at 200 µM (BGC-823 [9]) [%] | inhibition at 200 µM (HeLa [10]) [%] | other results |
| --- | --- | --- | --- | --- | --- | --- | --- | --- | --- | --- | --- |
| CC(C)[C@H]1CC[C@]2(C)C[C@@H]3[C@H](CO)C[C@@H](O)[C@H]3[C@@](C)(O)C/C=C/12 | 90 | 90 | > 100 | 90 | > 100 | > 100 | > 100 | > 100 | 90 | 90 | – |
| COc1cccc2c1C(=O)c1c(O)c3c(c(O)c1C2=O)C[C@@](O)(C(=O)CO)C[C@@H]3O[C@H]1C[C@H](N)[C@H](O)[C@H](C)O1 [DOXORUBICIN HYDROCHLORIDE] | – | – | 1 | – | – | 1.5 | 2.2 | 1.4 | – | – | – |
| CC(C)[C@H]1C[C@H](O)[C@]2(C)C[C@@H]3[C@H](CO)C[C@@H](O)[C@H]3[C@@](C)(O)C/C=C/12 | 50 | 50 | > 100 | 50 | > 100 | > 100 | > 100 | > 100 | 50 | 50 | – |
| CCC(=O)[C@@H](C)[C@H]1O[C@@](O)([C@@H](C)C(=O)OC[C@H](C)[C@H]2CC[C@]3(C)C[C@@H]4[C@H](CO)C[C@@H](O)[C@H]4[C@@](C)(O)C/C=C/23)[C@H](C)C[C@H]1C | – | – | 6.1 | – | 9.3 | 9.5 | 14.1 | 8 | – | – | – |
| CCCC(=O)[C@@H](C)[C@H]1O[C@@](O)([C@H](C)C(=O)OC[C@H](C)[C@H]2CC[C@]3(C)C[C@@H]4[C@H](CO)C[C@@H](O)[C@H]4[C@@](C)(O)C/C=C/23)[C@H](C)C[C@H]1C | – | – | 3.5 | – | 7.6 | 10.5 | 9.6 | 5.8 | – | – | inhibition (SMMC-7721 [11]): Dose-dependent effect; inhibition (SMMC-7721 [12]): Active; inhibition [13]: Dose-dependent effect; Activity (SMMC-7721 [14]): inactive; inhibition (SMMC-7721 [15]): Active; inhibition (SMMC-7721 [16]): Dose-dependent effect; inhibition (SMMC-7721 [17]): Active; inhibition (SMMC-7721 [18]): Dose-dependent effect; inhibition [19]: Dose-dependent effect |
| CC(C)[C@H]1C[C@@H](O)[C@]2(C)C[C@@H]3[C@H](CO)C[C@@H](O)[C@H]3[C@@](C)(O)C/C=C/12 | 50 | 50 | > 100 | 50 | > 100 | > 100 | > 100 | > 100 | 50 | 50 | – |
| CCC(=O)[C@@H](C)[C@H]1O[C@@](O)([C@H](C)C(=O)OC[C@H](C)[C@H]2CC[C@]3(C)C[C@@H]4[C@H](CO)C[C@@H](O)[C@H]4[C@@](C)(O)C/C=C/23)[C@H](C)C[C@H]1C | – | – | 4.1 | – | 6.7 | 7 | 8.9 | 6.7 | – | – | – |
| CC(C)[C@@]1(O)CC[C@]2(C)C[C@@H]3[C@H](CO)C[C@@H](O)[C@H]3[C@@](C)(O)C/C=C\21 | – | – | > 100 | – | > 100 | > 100 | > 100 | > 100 | – | – | inhibition (SMMC-7721 [1]): inactive; inhibition (NCI-H460 [2]): inactive; inhibition (HCT-116 [4]): inactive; inhibition (BGC-823 [9]): inactive; inhibition (HeLa [10]): inactive |
